# Measured values: ChEMBL document CHEMBL2157934, “Pyrrolidinyl phenylurea derivatives as novel CCR3 antagonists” (Bioorg Med Chem Lett, 2012)
# pIC50: −log10 of the molar value. Calls of active or inactive are those of the source. The calls are words filed in the database; no cut-off is given here.
# Key:
# [1] = target: T1, C-C chemokine receptor type 3 (Homo sapiens, UniProt P51677); test: Antagonist activity at CCR3 receptor; assay type: functional
# T1 sequence (P51677 whole entry): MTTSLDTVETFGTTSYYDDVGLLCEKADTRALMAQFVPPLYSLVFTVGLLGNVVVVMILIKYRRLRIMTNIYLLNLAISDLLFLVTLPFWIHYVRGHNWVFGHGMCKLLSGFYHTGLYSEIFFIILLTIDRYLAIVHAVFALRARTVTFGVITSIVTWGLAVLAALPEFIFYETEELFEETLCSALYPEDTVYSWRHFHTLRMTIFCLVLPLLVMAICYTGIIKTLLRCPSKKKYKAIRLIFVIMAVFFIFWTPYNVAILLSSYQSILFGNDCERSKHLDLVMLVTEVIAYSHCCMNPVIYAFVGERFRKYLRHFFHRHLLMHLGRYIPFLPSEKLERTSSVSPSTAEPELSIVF
# [2] = Oral bioavailability in cynomolgus monkey; assay type: ADME, organism-based, Macaca fascicularis; details: in vivo
# [3] = target: T2, C-C chemokine receptor type 3 (Homo sapiens) (UniProt P51677); test: (§1) Antagonist activity at CCR3 receptor in human eosinophils assessed as inhibition of CCL11-induced degranulation after 4 hrs by ELISA; assay type: functional
# T2 sequence (whole entry): T1 sequence (P51677 whole entry)
# Method in brief: (§2)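 Eosinophils isolated from peripheral blood of normal human volunteers; wells pre-blocked with 2.5% BSA in PBS, 2 h, 37 °C. 5 × 10^5 cells in RPMI 1640 with 0.5% BSA, with or without 0.6 nM human CCL11 and varying antagonist concentrations, incubated 4 h at 37 °C, 5% CO2. Supernatant EDN quantified by ELISA; IC50 from dose-response.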
# [4] = target: T1, C-C chemokine receptor type 3; test: as §1; assay type: functional; method in brief: as §2
# [5] = target: T3, C-C chemokine receptor type 1 (Homo sapiens) (UniProt P32246); test: Inhibition of CCR1 receptor at 10 uM
# T3 sequence (whole entry): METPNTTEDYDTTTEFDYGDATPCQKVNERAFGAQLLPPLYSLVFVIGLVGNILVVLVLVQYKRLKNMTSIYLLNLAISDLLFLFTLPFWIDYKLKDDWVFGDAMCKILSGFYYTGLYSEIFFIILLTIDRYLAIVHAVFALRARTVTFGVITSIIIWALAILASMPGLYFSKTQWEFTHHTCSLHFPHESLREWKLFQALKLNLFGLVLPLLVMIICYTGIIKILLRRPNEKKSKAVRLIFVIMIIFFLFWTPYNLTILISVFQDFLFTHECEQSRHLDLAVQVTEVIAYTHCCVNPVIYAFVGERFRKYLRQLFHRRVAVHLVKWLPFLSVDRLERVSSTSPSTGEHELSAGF
# [6] = target: C-C chemokine receptor type 2 (Homo sapiens) (UniProt P41597); test: Inhibition of CCR2 receptor at 10 uM
# [7] = target: C-C chemokine receptor type 5 (Homo sapiens) (UniProt P51681); test: Inhibition of CCR5 receptor at 10 uM
# Sequence of C-C chemokine receptor type 5 (Homo sapiens) (P51681 whole entry, looked up): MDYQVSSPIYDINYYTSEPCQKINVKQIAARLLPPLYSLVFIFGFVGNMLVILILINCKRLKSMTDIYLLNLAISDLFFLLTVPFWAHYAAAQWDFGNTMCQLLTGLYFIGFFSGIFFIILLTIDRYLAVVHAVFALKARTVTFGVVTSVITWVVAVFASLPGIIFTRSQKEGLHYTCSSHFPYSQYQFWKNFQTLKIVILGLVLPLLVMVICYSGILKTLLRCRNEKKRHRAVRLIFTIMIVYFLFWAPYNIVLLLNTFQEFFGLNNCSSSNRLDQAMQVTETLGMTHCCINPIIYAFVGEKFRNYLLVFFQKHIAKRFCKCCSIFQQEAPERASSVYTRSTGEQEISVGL
# Sequence of C-C chemokine receptor type 2 (Homo sapiens) (P41597 whole entry, looked up): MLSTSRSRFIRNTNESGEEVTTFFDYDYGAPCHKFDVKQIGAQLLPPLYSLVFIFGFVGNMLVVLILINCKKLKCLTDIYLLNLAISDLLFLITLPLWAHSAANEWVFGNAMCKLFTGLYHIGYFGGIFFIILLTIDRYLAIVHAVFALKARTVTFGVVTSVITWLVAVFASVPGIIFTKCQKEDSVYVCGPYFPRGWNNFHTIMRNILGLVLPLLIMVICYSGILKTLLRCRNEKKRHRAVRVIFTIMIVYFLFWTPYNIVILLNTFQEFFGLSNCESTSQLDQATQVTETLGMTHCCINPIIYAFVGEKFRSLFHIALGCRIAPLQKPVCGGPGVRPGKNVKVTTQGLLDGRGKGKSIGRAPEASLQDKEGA
Structure (SMILES),pIC50 [1],also measured
O=C(NC1CCN(S(=O)(=O)c2ccccc2O)CC1)N[C@@H]1CCN(Cc2ccc3cc(F)ccc3c2)C1,8.62,–
O=C(Nc1ccccc1CCO)N[C@@H]1CCN(Cc2ccc3cc(F)ccc3c2)C1,7.92,–
O=C(NC1CCN(S(=O)(=O)c2ccccc2O)CC1)N1CCCN(Cc2ccc3cc(F)ccc3c2)CC1,7.60,–
O=C(Nc1ccccc1OCCO)N[C@@H]1CCN(Cc2ccc3cc(F)ccc3c2)C1,8.77,bioavailability [2]: 22%; inhibition [3]: Dose-dependent effect; pIC50 [4]: 9.06; inhibition [5]: inactive; inhibition [6]: inactive; inhibition [7]: inactive
O=C(Nc1ccccc1)N[C@@H]1CCN(Cc2ccc3cc(F)ccc3c2)C1,7.30,–
O=C(NC1CCCCC1)N[C@@H]1CCN(Cc2ccc3cc(F)ccc3c2)C1,7.39,–
O=C(Nc1ccccc1OCCCCO)N[C@@H]1CCN(Cc2ccc3cc(F)ccc3c2)C1,7.29,–
O=C1N(CCc2ccccc2)CCC12CCN(Cc1ccc3cc(F)ccc3c1)CC2,6.22,–
O=C(Nc1ccccc1OCCCO)N[C@@H]1CCN(Cc2ccc3cc(F)ccc3c2)C1,7.30,–
COCCOc1ccccc1NC(=O)N[C@@H]1CCN(Cc2ccc3cc(F)ccc3c2)C1,7.15,–
CN(C)CCOc1ccccc1NC(=O)N[C@@H]1CCN(Cc2ccc3cc(F)ccc3c2)C1,7.30,–
O=C(Nc1ccccc1CCCO)N[C@@H]1CCN(Cc2ccc3cc(F)ccc3c2)C1,7.62,–
O=C(Nc1ccc(OCCO)cc1)N[C@@H]1CCN(Cc2ccc3cc(F)ccc3c2)C1,7.15,–
O=C(Nc1cccc(OCCO)c1)N[C@@H]1CCN(Cc2ccc3cc(F)ccc3c2)C1,7.55,–
NC(=O)COc1ccccc1NC(=O)N[C@@H]1CCN(Cc2ccc3cc(F)ccc3c2)C1,6.96,–
O=C(NC1CCN(Cc2ccccc2)CC1)N1CCCN(Cc2ccc3cc(F)ccc3c2)CC1,6.42,–
O=C(Nc1ccccc1OCCOCCO)N[C@@H]1CCN(Cc2ccc3cc(F)ccc3c2)C1,6.96,–
COCc1ccccc1NC(=O)N[C@@H]1CCN(Cc2ccc3cc(F)ccc3c2)C1,7.36,–
O=C(Nc1ccccc1COCCO)N[C@@H]1CCN(Cc2ccc3cc(F)ccc3c2)C1,8.00,–
CS(=O)(=O)N1CCC(NC(=O)N[C@@H]2CCN(Cc3ccc4cc(F)ccc4c3)C2)CC1,7.85,–
CN(C)C(=O)COc1ccccc1NC(=O)N[C@@H]1CCN(Cc2ccc3cc(F)ccc3c2)C1,6.72,–
O=C1OC2(CCN(Cc3ccc4cc(F)ccc4c3)CC2)c2ccccc2N1Cc1ccccc1,5.70,–
